Measurements of several laboratories.
Compare with care: the assays were run in different laboratories.
FGFR3: Fibroblast growth factor receptor 3 (FGFR3, Homo sapiens, UniProt P22607)
FGFR3 G697C: Fibroblast growth factor receptor 3 (FGFR3, Homo sapiens, UniProt P22607, G697C)

| Compound | target | read-out | action | technique | concentration | measurement | result |
| --- | --- | --- | --- | --- | --- | --- | --- |
| Cc1sc(C(=O)NC2COC2)cc1-n1cc(NC(=O)Nc2c(F)cccc2Cl)cn1 | FGFR3 | enzyme activity | inhibitor | – | 10 µM | remaining activity | 137% |
| CC(C)(C)c1nc2c(s1)c1nc(N)ncc1c1ccc(NS(=O)(=O)c3c(F)cccc3F)c(F)c12 | FGFR3 | enzyme activity | inhibitor | radiometric | 1 µM | remaining activity | 91% |
| CN(C)c1ncnc(-c2ccc3nc(Nc4cc(CN5CCN(C(=O)CC(F)(F)F)CC5)ccn4)[nH]c3c2)c1Cl | FGFR3 | cell-free assay | – | competition with immobilised ligand | 1 µM | remaining binding | 100% |
| CCN(CC)c1ccc(C2=NNC(=O)CC2C)cc1[N+](=O)[O-] (centres unmarked) | FGFR3 | enzyme activity | inhibitor | – | 10 µM | remaining activity | 93% |
| N#CCCc1ccc2c(c1)-c1[nH]c3ccc([N+](=O)[O-])cc3c1CC(=O)N2 | FGFR3 | cell-free assay | – | – | 0.5 µM | remaining signal | 90.3% |
| F[C@@H]1CCN(c2nccc(-c3cnn4ncccc34)n2)C1 | FGFR3 | binding | – | – | 1 µM | remaining binding | 100% |
| CSc1nc(C)c(-c2ccnc(Nc3ccc(N4CCOCC4)cc3)c2)[nH]1 | FGFR3 | cell-free assay | inhibitor | – | 10 µM | inhibition | 70.4% |
| C[C@@H]1CN(c2cc(-c3n[nH]c4ccc(OC5(C)CC5)cc34)ncn2)C[C@H](C)O1 | FGFR3 G697C | cell-free assay | – | competition with immobilised ligand | 0.1 µM | remaining binding | 86% |
| CC/C(=N\NC(=O)NCc1cccc(O)c1)c1ccc(O)c(C)c1O | Fibroblast growth factor receptor 3 (FGFR3, Homo sapiens, UniProt P22607, V555L) | enzyme activity | inhibitor | – | 0.1 µM | inhibition | -0.1% |
| COc1cc(-c2cn(C3CCc4c(F)cccc4N(CC(F)(F)F)C3=O)nn2)ccc1-n1cnc(C)c1 (centres unmarked) | FGFR3 | cell-free assay | – | competition with immobilised ligand | 1 µM | remaining binding | 100% |
| C[C@H]1CCN(c2nccc(-c3cnn4ncccc34)n2)C1 | FGFR3 G697C | binding | – | – | 1 µM | remaining binding | 83% |
| O=C(CSc1nc2nccnc2c(=O)n1CCc1ccccc1)Nc1nccs1 | FGFR3 | enzyme activity | inhibitor | – | 10 µM | inhibition | 8% |
| CCCCN(CCCC)C(=O)CN1C[C@H](c2cc(OC)c3c(c2)OCO3)[C@@H](C(=O)O)[C@@H]1CC(C)(C)CCC | FGFR3 | cell-free assay | – | competition with immobilised ligand | 1 µM | remaining binding | 100% |
| COc1cc2ncnc(Nc3ccc(F)c(Cl)c3)c2cc1OCCCN1CCOCC1 | FGFR3 | cell-free assay | – | – | 0.5 µM | remaining signal | 79.3% |
| Cc1nc(Cc2cccc(C(F)(F)F)c2)sc1-c1ccc(C(N)=O)nc1 | FGFR3 | cell-free assay | – | competition with immobilised ligand | 1 µM | remaining binding | 100% |
| Cc1ccc(Nc2nccc(N(C)c3ccc4c(C)n(C)nc4c3)n2)cc1S(N)(=O)=O | FGFR3 | enzyme activity | inhibitor | – | 10 µM | inhibition | 99% |
| COc1cc2ncnc(Nc3ccc(Oc4ccccc4)c(C)c3C)c2cc1OC | Fibroblast growth factor receptor 3 (FGFR3, Homo sapiens, UniProt P22607, K650E) | enzyme activity | inhibitor | – | 1 µM | inhibition | 3% |
| O=c1nc(-c2ccccn2)sc2ccccc12 | FGFR3 | cell-free assay | – | competition with immobilised ligand | 1 µM | remaining binding | 83% |
| N[C@H]1CCN(c2nccc(-c3cnn4ncccc34)n2)C1 | FGFR3 G697C | binding | – | – | 1 µM | remaining binding | 100% |
| CNCc1ccc(-c2cc(-c3nc(-c4ccc(S(=O)(=O)C(C)C)cc4)cnc3N)on2)cc1 | FGFR3 | enzyme activity | inhibitor | – | 0.4 µM | inhibition | 0% |
